Data published in ChEMBL document CHEMBL4706596, “Synthesis, biological evaluation, in silico modeling and crystallization of novel small monocationic molecules with potent antiproliferative activity by dual mechanism” (Eur J Med Chem, 2020).

Tests used:
HeLa [1] = assay: Induction of cell cycle arrest in human HeLa cells assessed as accumulation at G0/G1 phase at 1 uM incubated for 24 hrs by PI staining based flowcytometry analysis (reference value: 57 %); format: functional
HeLa [2] = assay: Antiproliferative activity against human HeLa cells assessed as inhibition of cell proliferation incubated for 72 hrs by MTT assay; format: functional
Summary of the method: (§1)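 Cells seeded at 8 × 10³/well and held 18 h at 37 °C, 5% CO₂. Medium then replaced with compound at several concentrations for 72 h at 37 °C, followed by MTT viability read-out. GI50 is taken against cells given the maximum DMSO (0.25%), which is set as 100% viability. Dose-response curves come from at least three independent experiments run in triplicate and are reported as mean ± SE.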

HT-29 [3] = assay: Antiproliferative activity against human HT-29 cells assessed as inhibition of cell proliferation incubated for 72 hrs by MTT assay; format: functional; summary of the method: as §1
RS4-11 = assay: Antiproliferative activity against human RS4-11 cells assessed as inhibition of cell proliferation incubated for 72 hrs by MTT assay; format: functional; summary of the method: as §1
CCRF-CEM = assay: Antiproliferative activity against human CCRF-CEM cells assessed as inhibition of cell proliferation incubated for 72 hrs by MTT assay; format: functional; summary of the method: as §1
Choline kinase alpha [4] = target: T1, Choline kinase alpha (Homo sapiens, UniProt P35790); assay: Binding affinity to human CKalpha1 assessed as dissociation constant by spectroflurometry
Summary of the method: (§2)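 Purified human CK (cloned as reported earlier) at 1 µM was titrated with compound in 25 mM Tris, 150 mM NaCl, pH 7.5 at 25 °C. Compound ranges were 0.1–10 µM for CKα1 and 0.5–200 µM for CKβ. Tryptophan quenching was read with excitation at 280 nm, emission 300–400 nm and 5 nm slits. DMSO-matched controls were run, and Kd was fitted to a single-site model. Results are given as mean ± SD.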
Target sequence in this assay (P35790 whole entry): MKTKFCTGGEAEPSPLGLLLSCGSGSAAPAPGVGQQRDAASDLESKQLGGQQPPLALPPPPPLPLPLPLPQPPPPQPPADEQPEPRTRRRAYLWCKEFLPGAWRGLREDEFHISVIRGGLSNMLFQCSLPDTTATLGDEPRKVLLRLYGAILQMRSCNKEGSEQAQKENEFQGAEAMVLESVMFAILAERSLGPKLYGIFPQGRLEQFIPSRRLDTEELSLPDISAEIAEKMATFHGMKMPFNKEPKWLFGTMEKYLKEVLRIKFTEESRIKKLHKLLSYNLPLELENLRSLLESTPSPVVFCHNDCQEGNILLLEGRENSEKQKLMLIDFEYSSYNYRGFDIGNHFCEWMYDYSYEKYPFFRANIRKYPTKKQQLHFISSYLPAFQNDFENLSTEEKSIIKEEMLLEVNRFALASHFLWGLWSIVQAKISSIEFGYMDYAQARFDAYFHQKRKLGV

[5] = target: Choline/ethanolamine kinase (Homo sapiens, UniProt Q9Y259); assay: Binding affinity to human CKbeta assessed as dissociation constant by spectroflurometry; summary of the method: as §2
Chain of Choline/ethanolamine kinase (Q9Y259 whole entry): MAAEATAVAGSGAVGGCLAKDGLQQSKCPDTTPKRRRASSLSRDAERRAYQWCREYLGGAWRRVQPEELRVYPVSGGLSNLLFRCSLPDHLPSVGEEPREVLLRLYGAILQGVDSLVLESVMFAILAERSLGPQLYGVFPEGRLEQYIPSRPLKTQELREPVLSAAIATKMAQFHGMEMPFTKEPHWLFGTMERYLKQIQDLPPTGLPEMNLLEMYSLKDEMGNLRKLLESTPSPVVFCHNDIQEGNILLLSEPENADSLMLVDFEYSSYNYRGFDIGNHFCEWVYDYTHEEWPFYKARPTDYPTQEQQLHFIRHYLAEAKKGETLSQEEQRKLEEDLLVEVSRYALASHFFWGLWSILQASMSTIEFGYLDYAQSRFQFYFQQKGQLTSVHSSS

Homo sapiens = organism: Homo sapiens; assay: Selectivity index, ratio of Kd for human CKbeta to Kd for human CKalpha1
Choline kinase alpha [6] = target: T1, Choline kinase alpha; assay: (§3) Inhibition of human CKalpha1 assessed as reduction in 14C incorporation from [methyl-14C]choline to phosphatidylcholine at 10 uM using [methyl-14C]choline as substrate preincubated for 5 mins in presence of ATP and MgCl2 followed by substrate addition and measured after 10 mins by liquid scintillation counting method relative to control; conditions: time 15.0 min
Summary of the method: (§4)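 Purified human CKα1 (20 ng) in 100 mM Tris pH 8.5 with 10 mM MgCl₂ and 10 mM ATP, DMSO ≤0.1%, was preincubated 5 min at 37 °C. Reaction was started with 1 mM [methyl-¹⁴C]choline (4500 dpm/nmol), run 10 min at 37 °C and stopped in boiling water. Product was separated by silica TLC, scraped and scintillation-counted against DMSO controls. At least three experiments were run; IC50 was obtained from sigmoidal dose-response fits.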
Target sequence in this assay (P35790 whole entry, looked up): as the sequence (P35790 whole entry) above

Choline kinase alpha [7] = target: T1, Choline kinase alpha; assay: as §3, with “at 30” for “at 10”; conditions: time 15.0 min; summary of the method: as §4
Target sequence in this assay (P35790 whole entry, looked up): as the sequence (P35790 whole entry) above

Choline kinase alpha [8] = target: T1, Choline kinase alpha; assay: as §3, with “[…]” for “phosphatidylcholine at 10 uM”; summary of the method: as §4
Target sequence in this assay (P35790 whole entry): as above

[9] = Inhibition of [methyl-14C]choline uptake in human HT-29 cells at 10 uM incubated for 10 mins followed by removal of medium containing compound and subsequent addition of [methyl-14C]choline measured after 5 mins relative to control; format: functional; conditions: HT-29, 10 min
Summary of the method: (§5)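 Cells at 200,000/well were incubated for 10 min at 37 °C in medium with or without CKα1 inhibitor. The medium was then removed and cells were exposed to [methyl-¹⁴C]choline (31 Ci/mol) for 5 min at 37 °C. Uptake was stopped by aspiration and two ice-cold PBS washes containing choline. Inhibition is expressed as % of untreated control.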

[10] = Inhibition of [methyl-14C]choline uptake in human HT-29 cells at 30 uM incubated for 10 mins followed by removal of medium containing compound and subsequent addition of [methyl-14C]choline measured after 5 mins relative to control; format: functional; conditions: HT-29, 10 min; summary of the method: as §5
[11] = Inhibition of [methyl-14C]choline uptake in human HepG2 cells at 10 uM incubated for 10 mins followed by removal of medium containing compound and subsequent addition of [methyl-14C]choline measured after 5 mins relative to control; format: functional; conditions: HepG2, 10 min; summary of the method: as §5
[12] = Inhibition of [methyl-14C]choline uptake in human HepG2 cells at 30 uM incubated for 10 mins followed by removal of medium containing compound and subsequent addition of [methyl-14C]choline measured after 5 mins relative to control; format: functional; conditions: HepG2, 10 min; summary of the method: as §5
HeLa [13] = assay: Induction of cell cycle arrest in human HeLa cells assessed as accumulation at S phase at 1 uM incubated for 24 hrs by PI staining based flowcytometry analysis (reference value: 32.30 %); format: functional
HeLa [14] = assay: Induction of cell cycle arrest in human HeLa cells assessed as accumulation at G2/M phase at 1 uM incubated for 24 hrs by PI staining based flowcytometry analysis (reference value: 10.7 %); format: functional
HeLa [15] = assay: Induction of cell cycle arrest in human HeLa cells assessed as accumulation at G0/G1 phase at 2.5 uM incubated for 24 hrs by PI staining based flowcytometry analysis (reference value: 57 %); format: functional
HeLa [16] = assay: Induction of cell cycle arrest in human HeLa cells assessed as accumulation at S phase at 2.5 uM incubated for 24 hrs by PI staining based flowcytometry analysis (reference value: 32.30 %); format: functional
HeLa [17] = assay: Induction of cell cycle arrest in human HeLa cells assessed as accumulation at G2/M phase at 2.5 uM incubated for 24 hrs by PI staining based flowcytometry analysis (reference value: 10.70 %); format: functional
HT-29 [18] = assay: Induction of cell cycle arrest in human HT-29 cells assessed as accumulation at G0/G1 phase at 1 uM incubated for 24 hrs by PI staining based flowcytometry analysis (reference value: 60.20 %); format: functional
HT-29 [19] = assay: Induction of cell cycle arrest in human HT-29 cells assessed as accumulation at S phase at 1 uM incubated for 24 hrs by PI staining based flowcytometry analysis (reference value: 27.40 %); format: functional
HT-29 [20] = assay: Induction of cell cycle arrest in human HT-29 cells assessed as accumulation at G2/M phase at 1 uM incubated for 24 hrs by PI staining based flowcytometry analysis (reference value: 12.40 %); format: functional
HT-29 [21] = assay: Induction of cell cycle arrest in human HT-29 cells assessed as accumulation at G0/G1 phase at 2.5 uM incubated for 24 hrs by PI staining based flowcytometry analysis (reference value: 60.20 %); format: functional
HT-29 [22] = assay: Induction of cell cycle arrest in human HT-29 cells assessed as accumulation at S phase at 2.5 uM incubated for 24 hrs by PI staining based flowcytometry analysis (reference value: 27.40 %); format: functional
HT-29 [23] = assay: Induction of cell cycle arrest in human HT-29 cells assessed as accumulation at G2/M phase at 2.5 uM incubated for 24 hrs by PI staining based flowcytometry analysis (reference value: 12.40 %); format: functional
HT-29 [24] = assay: Induction of apoptosis in human HT-29 cells measured for 48 hrs by annexin V-FITC and PI staining based flowcytometry analysis; format: functional, cell-based; conditions: dose 2.5-5 µM
Summary of the method: (§6)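 Treated cells were collected at different times, dual-stained with annexin V-FITC (phosphatidylserine exposure) and propidium iodide (DNA), and analysed by bi-parametric flow cytometry.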

HeLa [25] = assay: Induction of apoptosis in human HeLa cells measured for 48 hrs by annexin V-FITC and PI staining based flowcytometry analysis; format: functional, cell-based; conditions: dose 2.5-5 µM; summary of the method: as §6
HT-29 [26] = assay: Induction of mitochondrial membrane potential loss in human HT-29 cells measured for 48 hrs by JC1 staining based flow cytometry analysis; format: functional, cell-based; conditions: dose 2.5-5 µM
Summary of the method: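 Cells were treated with compound, then stained with the fluorescent dye JC-1. Loss of mitochondrial membrane potential was monitored by flow cytometry.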

HT-29 [27] = assay: Induction of apoptosis in human HT-29 cells at 2.5 to 5 uM by annexin V-FITC and PI staining based flowcytometry analysis; format: functional, cell-based; conditions: dose 2.5-5 µM, time 24-48 hrs, TDE = time-dependent effect; summary of the method: as §6
HeLa [28] = assay: Induction of apoptosis in human HeLa cells at 2.5 to 5 uM by annexin V-FITC and PI staining based flowcytometry analysis; format: functional, cell-based; conditions: dose 2.5-5 µM, time 24-48 hrs, TDE = time-dependent effect; summary of the method: as §6
HeLa [29] = assay: Induction of mitochondrial membrane potential loss in human HeLa cells by JC1 staining based flow cytometry analysis; conditions: dose 2.5-5 µM
HT-29 [30] = assay: Induction of cell cycle arrest in human HT-29 cells assessed as increase accumulation of G0/G1 phase incubated for 24 hrs by PI staining based flowcytometry analysis; conditions: dose 1-2.5 µM

- GI50 (HeLa [2]): 360 nM
- GI50 (HT-29 [3]): 90 nM
- GI50 (RS4-11): 60 nM
- GI50 (CCRF-CEM): 150 nM
- Kd (Choline kinase alpha [4]): 370 nM
- Kd [5]: 63000 nM
- Ratio (Homo sapiens): 171
- inhibition (Choline kinase alpha [6]): 74.4%
- inhibition (Choline kinase alpha [7]): 94.4%
- IC50 (Choline kinase alpha [8]): 6740 nM
SMILES: Clc1ccc2c(N3CCCCCC3)cc[n+](Cc3ccc(-c4ccccc4)cc3)c2c1.[Br-]
- Activity (HeLa [1]): 67.47%
- inhibition at 10 µM [9]: 86.9%
- inhibition at 30 µM [10]: 96.7%
- inhibition at 10 µM [11]: 88.2%
- inhibition at 30 µM [12]: 95.5%
- Activity (HeLa [13]): 25.23%
- Activity (HeLa [14]): 7.31%
- Activity (HeLa [15]): 66.27%
- Activity (HeLa [16]): 27.31%
- Activity (HeLa [17]): 4.5%
- Activity (HT-29 [18]): 88%
- Activity (HT-29 [19]): 5.1%
- Activity (HT-29 [20]): 6.9%
- Activity (HT-29 [21]): 86.3%
- Activity (HT-29 [22]): 5.8%
- Activity (HT-29 [23]): 7.9%
- Activity (HT-29 [24]): Dose-dependent effect
- Activity (HeLa [25]): Dose-dependent effect
- Activity (HT-29 [26]): Dose-dependent effect
- Activity (HT-29 [27]): Tde
- Activity (HeLa [28]): Tde
- Activity (HeLa [29]): Dose-dependent effect
- Activity (HT-29 [30]): Dose-dependent effect
